According to ChEMBL document CHEMBL1955842, “Substituent effects on P2-cyclopentyltetrahydrofuranyl urethanes: design, synthesis, and X-ray studies of potent HIV-1 protease inhibitors” (Bioorg Med Chem Lett, 2012):

What was measured:
[1] = test system: Human immunodeficiency virus 1; assay: Antiviral activity against HIV1 MDR/G harboring protease L10I, V11I, T12E, I15V, L19I, R41K, M46L, L63P, A71T, V82A, and L90M mutant infected in PHA-PBM cells assessed as inhibition of p24 Gag protein production; format: functional, organism-based; conditions: Human immunodeficiency virus 1, MDR/G, PBMC
Method in brief: (§1)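 EC50 measured against each isolate. Assays run in duplicate. Values are means (±1 standard deviation) from two or three independent experiments. Fold-change for each isolate is its EC50 relative to the EC50 for wild-type HIV-1ERS104pre.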

[2] = test system: Human immunodeficiency virus 1; assay: Antiviral activity against HIV1 MDR/TM harboring protease L10I, K14R, R41K, M46L, I54V, L63P, A71V, V82A, L90M, I93L mutant infected in PHA-PBM cells assessed as inhibition of p24 Gag protein production; format: functional, organism-based; conditions: Human immunodeficiency virus 1, MDR/TM, PBMC; method in brief: as §1
[3] = test system: Human immunodeficiency virus 1; assay: Antiviral activity against HIV1 MDR/B harboring protease L10I, K14R, L33I, M36I, M46I, F53I, K55R, I62V, L63P, A71V, G73S, V82A, L90M, I93L mutant infected in PHA-PBM cells assessed as inhibition of p24 Gag protein production; format: functional, organism-based; conditions: Human immunodeficiency virus 1, MDR/B, PBMC; method in brief: as §1
[4] = test system: Human immunodeficiency virus 1; assay: Antiviral activity against HIV1 MDR/C harboring protease L10I, I15V, K20R, L24I, M36I, M46L, I54V, I62V, L63P, K70Q, V82A, and L89 mutant infected in PHA-PBM cells assessed as inhibition of p24 Gag protein production; format: functional, organism-based; conditions: Human immunodeficiency virus 1, MDR/C, PBMC; method in brief: as §1
Protease = Protease (Human immunodeficiency virus 1, UniProt Q9YQ12); assay: Inhibition of HIV1 protease using hexapeptide Ac-Thr-Ile-Nle-Nle-Gln-Arg-NH2 as substrate by fluorimetric assay
[5] = test system: Human immunodeficiency virus 1; assay: Antiviral activity against HIV1 […] infected in human MT2 cells by MTT assay; format: functional, organism-based; conditions: Human immunodeficiency virus 1, MT2
Method in brief: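 MT-2 human T-lymphoid cells (2 × 10^3) infected with 100 TCID50 of HIV-1LAI and cultured with inhibitor present. IC50 read out by MTT assay.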

[6] = test system: Human immunodeficiency virus 1; assay: Antiviral activity against wild type HIV1 ERS104 infected in PHA-PBM cells assessed as inhibition of p24 Gag protein production; format: functional, organism-based; conditions: Human immunodeficiency virus 1, ERS104, PBMC; method in brief: as §1
[7] = test system: Human immunodeficiency virus 1; assay: Ratio of EC50 for HIV1 MDR/C harboring protease L10I, I15V, K20R, L24I, M36I, M46L, I54V, I62V, L63P, K70Q, V82A, and L89 mutant to EC50 for HIV1 ERS104 harboring wild type protease; format: functional
Method in brief: (§2)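 Fold-change: EC50 against each multidrug-resistant HIV-1 isolate divided by EC50 against wild-type HIV-1ERS104pre. Assays run in duplicate; values are means (±1 standard deviation) from two or three independent experiments.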

[8] = test system: Human immunodeficiency virus 1; assay: Ratio of EC50 for HIV1 MDR/G harboring protease L10I, V11I, T12E, I15V, L19I, R41K, M46L, L63P, A71T, V82A, and L90M mutant to EC50 for HIV1 ERS104 harboring wild type protease; format: functional; method in brief: as §2
[9] = test system: Human immunodeficiency virus 1; assay: Ratio of EC50 for HIV1 MDR/TM harboring protease L10I, K14R, R41K, M46L, I54V, L63P, A71V, V82A, L90M, I93L mutant to EC50 for HIV1 ERS104 harboring wild type protease; format: functional; method in brief: as §2
[10] = test system: Human immunodeficiency virus 1; assay: Ratio of EC50 for HIV1 MDR/B harboring protease L10I, K14R, L33I, M36I, M46I, F53I, K55R, I62V, L63P, A71V, G73S, V82A, L90M, I93L mutant to EC50 for HIV1 ERS104 harboring wild type protease; format: functional; method in brief: as §2

Chain of Protease (Q9YQ12 whole entry): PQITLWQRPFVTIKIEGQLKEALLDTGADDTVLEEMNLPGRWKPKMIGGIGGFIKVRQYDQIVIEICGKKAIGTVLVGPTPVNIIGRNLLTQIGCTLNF

Row | Compound | EC50 [1] [nM] | EC50 [2] [nM] | EC50 [3] [nM] | EC50 [4] [nM] | Ki (Protease) [nM] | IC50 [5] [nM] | EC50 [6] [nM] | Ratio EC50 [7] | Ratio EC50 [8] | Ratio EC50 [9] | Ratio EC50 [10]
1 | CC(C)CN(C[C@@H](O)[C@H](Cc1ccccc1)NC(=O)O[C@H]1CO[C@H]2OCC[C@H]21)S(=O)(=O)c1ccc(N)cc1 | 11 | 28 | 19 | 11 |  |  |  |  |  |  | 
2 | COc1ccc(S(=O)(=O)N(CC(C)C)C[C@@H](O)[C@H](Cc2ccccc2)NC(=O)O[C@@H]2C[C@@H]3[C@H](NC(C)=O)CO[C@@H]3C2)cc1 |  |  |  |  | 0.0074 | 25 |  |  |  |  | 
3 | COc1ccc(S(=O)(=O)N(CC(C)C)C[C@@H](O)[C@H](Cc2ccccc2)NC(=O)O[C@@H]2C[C@@H]3[C@@H](NC(C)=O)CO[C@@H]3C2)cc1 |  |  |  |  | 0.0075 | 31 |  |  |  |  | 
4 | COC(=O)N[C@@H]1CO[C@@H]2C[C@H](OC(=O)N[C@@H](Cc3ccccc3)[C@H](O)CN(CC(C)C)S(=O)(=O)c3ccc(OC)cc3)C[C@H]12 | 39 | 74 | 75 | 30 |  | 1.6 | 29 | 1 | 1 | 3 | 3
5 | COC(=O)N[C@H]1CO[C@@H]2C[C@H](OC(=O)N[C@@H](Cc3ccccc3)[C@H](O)CN(CC(C)C)S(=O)(=O)c3ccc(OC)cc3)C[C@H]12 | 20 | 24 | 18 | 15 | 0.004 | 4.6 | 3 | 5 | 7 | 8 | 6
6 | COc1ccc(S(=O)(=O)N(CC(C)C)C[C@@H](O)[C@H](Cc2ccccc2)NC(=O)O[C@@H]2C[C@@H]3[C@H](NS(C)(=O)=O)CO[C@@H]3C2)cc1 |  |  |  |  | 0.032 | 28 |  |  |  |  | 
7 | COc1ccc(S(=O)(=O)N(CC(C)C)C[C@@H](O)[C@H](Cc2ccccc2)NC(=O)O[C@@H]2C[C@@H]3[C@@H](NS(C)(=O)=O)CO[C@@H]3C2)cc1 |  |  |  |  | 0.18 | 50 |  |  |  |  | 
8 | COc1ccc(S(=O)(=O)N(CC(C)C)C[C@@H](O)[C@H](Cc2ccccc2)NC(=O)O[C@@H]2C[C@@H]3[C@@H](OC(=O)N(C)C)CO[C@@H]3C2)cc1 |  |  |  |  | 0.02 | 4.7 |  |  |  |  | 
